Among the data in ChEMBL document CHEMBL4837193 (Eur J Med Chem, 2021) are IC50 and inhibition values, retold here.

Where only a bound is given, the exact number is not on record here.

By IC50 is commonly meant the concentration that inhibits the measured activity by half. By inhibition is commonly meant the percentage by which the read-out fell short of the control.

One experiment concerns HeLa. Kind of experiment: Antiproliferative activity against human HeLa cells assessed as cell growth inhibition after 48 hrs by MTT assay. In kind it is functional, cell-based. Summed up: (§1)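 Cells grown at 37 °C with CO2 in RPMI-1640 or DMEM plus 10% FBS. Seeded at 2 × 10³ per well, attached 24 h, then medium changed. Compound exposure 48 h at 37 °C, DMSO 0.1% as vehicle. MTT added and incubated a further 4 h. Crystals dissolved, absorbance read at 570 nm. IC50 from curve fitting, mean ± SD of three independent experiments.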
In general terms: Formazan colour is commonly taken as a measure of viable cells.

The test system of the next experiment is T47D. Nature of the experiment: Antiproliferative activity against human T47D cells assessed as cell growth inhibition after 48 hrs by MTT assay. In kind it is functional, cell-based.
A further experiment concerns HT-29. Nature of the experiment: Antiproliferative activity against human HT29 cells assessed as cell growth inhibition after 48 hrs by MTT assay. The format is functional, cell-based. To be noted: HT-29, 48 h.
The target in a further experiment is Tubulin (Homo sapiens) (UniProt P68371+Q9H4B7+P0DPH7+P68366+Q13509+Q71U36+P04350+Q3ZCM7+P07437+P68363+Q9BQE3+Q6PEY2+Q13885+Q9BVA1+Q9BUF5). Kind of experiment: Inhibition of tubulin polymerization (unknown origin) at 10 uM measured after 30 mins every 1 min for 20 mins by spectrophotometric method. In kind it is protein-complex assay. Summed up: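 Tubulin at 2 mg/mL in PEM buffer (100 mM PIPES pH 6.9, 1 mM MgCl2, 1 mM EGTA, 5% glycerol) preincubated on ice with compound or DMSO, then GTP added. After 0.5 h, A340 read every 1 min for 20 min at 37 °C. Plateau values used. Single-point inhibition at 10 µM; IC50 is the concentration halving polymerization at 20 min, mean ± SD of three experiments.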

The next experiment relates to HCT-116. Kind of experiment: Antiproliferative activity against human HCT-116 cells assessed as cell growth inhibition after 48 hrs by MTT assay. In kind it is functional, cell-based. The settings on record: HCT-116, 48 h. An outline of the steps: as §1
For a further experiment, the system named is HEK293. Kind of experiment: Antiproliferative activity against human HEK293 cells assessed as cell growth inhibition after 48 hrs by MTT assay. The format is cell-based. To be noted: HEK293, 48 h. Summed up:
as §1

The next experiment relates to HepG2. Nature of the experiment: Antiproliferative activity against human HepG2 cells assessed as cell growth inhibition after 48 hrs by MTT assay. The format is functional, cell-based. To be noted: HepG2, 48 h. An outline of the steps:
as §1

A further experiment relates to A549. Kind of experiment: Antiproliferative activity against human A549 cells assessed as cell growth inhibition after 48 hrs by MTT assay. The format is functional, cell-based. To be noted: A549, 48 h. Summed up:
as §1

Another experiment deals with Tubulin. Kind of experiment: Inhibition of tubulin polymerization (unknown origin) measured afer 30 mins every 1 min for 20 mins by spectrophotometric method. The format is protein-complex assay, Homo sapiens. An outline of the steps: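 Tubulin at 2 mg/mL in PEM buffer (100 mM PIPES pH 6.9, 1 mM MgCl2, 1 mM EGTA, 5% glycerol) preincubated on ice with compound or DMSO, then GTP added. After 0.5 h, A340 read every 1 min for 20 min at 37 °C. Plateau values used.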

As for `COc1ccc(-c2nc3nccc(-c4cc(OC)c(OC)c(OC)c4)n3n2)cc1NC(C)=O`, the IC50 was 0.28 µM with HeLa; 5.67 µM in the experiment on T47D; 1.66 µM in the experiment with HT-29; 22.4 µM with HCT-116; 82.1 µM in the experiment on HEK293; over 100 µM in the experiment with HepG2. Further, the IC50 in the experiment on A549 is 34.6 µM. On Tubulin (Homo sapiens), this compound showed an inhibition of 16%.

Regarding `COc1ccc(/C=C\c2cc(OC)c(OC)c(OC)c2)cc1O` [COMBRETASTATIN A4], the IC50 in the experiment on T47D was 0.027 µM; in the experiment on HepG2, 5.29 µM.

Consider `COc1cc(-c2nc3nccc(-c4cc5ccccc5oc4=O)n3n2)cc(OC)c1OC`, for which the IC50 in the experiment on HeLa was over 30 µM.

Consider `COc1cc(-c2nc3nccc(-c4ccc([N+](=O)[O-])cc4)n3n2)cc(OC)c1OC`, for which the IC50 with HeLa was over 30 µM.

Regarding `COc1cc(-c2nc3nccc(-c4ccc(C(F)(F)F)cc4)n3n2)cc(OC)c1OC`, the IC50 in the experiment with HeLa is over 30 µM.

For the compound `COc1ccc(-c2ccnc3nc(-c4cc(OC)c(OC)c(OC)c4)nn23)cc1N`, the IC50 is 0.4 µM with HeLa; over 100 µM in the experiment on T47D; 11.5 µM in the experiment on HT-29; 91.1 µM in the experiment on HCT-116; over 100 µM in the experiment on HEK293; 41.2 µM in the experiment on HepG2. The IC50 with A549 was over 100 µM. In addition, the inhibition at Tubulin (Homo sapiens) was 12%.

As for `COc1cc(-c2ccnc3nc(-c4ccc(C)cc4)nn23)cc(OC)c1OC`, the IC50 with HeLa is over 30 µM.

On to `COc1cc(-c2nc3nccc(-c4ccc(NC(C)=O)cc4)n3n2)cc(OC)c1OC`, for which the IC50 with HeLa was found to be 22.2 µM.

Regarding `COc1cc(-c2nc3nccc(-c4cccc5ccccc45)n3n2)cc(OC)c1OC`, the IC50 in the experiment with HeLa was 28.6 µM.

`COc1ccc(-c2ccnc3nc(-c4cc(OC)c(OC)c(OC)c4)nn23)cc1[N+](=O)[O-]`: the IC50 in the experiment with HeLa was over 30 µM.

Take `COc1ccc(-c2nc3nccc(-c4cc(OC)c(OC)c(OC)c4)n3n2)cc1N`: the IC50 is 0.11 µM in the experiment with HeLa; 6.51 µM with T47D; 83 µM with HT-29; over 100 µM in the experiment with HCT-116; over 100 µM in the experiment with HEK293; 12.2 µM against Tubulin. Further, the IC50 is 21.1 µM with HepG2 and 18.9 µM in the experiment with A549. Moreover, the inhibition at Tubulin (Homo sapiens) came out at 49%.

With `COc1ccc(-c2ccnc3nc(-c4cc(OC)c(OC)c(OC)c4)nn23)cc1OC`, the IC50 with HeLa was over 30 µM.

Take `COc1cc(-c2nc3nccc(-c4ccc(N)cc4)n3n2)cc(OC)c1OC`: the IC50 in the experiment on HeLa is 29.9 µM.

In the case of `COc1ccc(-c2ccnc3nc(-c4cc(OC)c(OC)c(OC)c4)nn23)cc1Cl`, the IC50 with HeLa was over 30 µM.

`COc1cc(-c2nc3nccc(-c4cc(OC)c(OC)c(OC)c4)n3n2)cc(OC)c1OC`: the IC50 with HeLa is over 30 µM.

`COc1cc(-c2nc3nccc(-c4cccnc4)n3n2)cc(OC)c1OC`: the IC50 in the experiment on HeLa is over 30 µM.

Turning to `COc1cc(-c2nc3nccc(-c4cccs4)n3n2)cc(OC)c1OC`, the IC50 in the experiment on HeLa was over 30 µM.

As to `COC(=O)c1ccc(-c2ccnc3nc(-c4cc(OC)c(OC)c(OC)c4)nn23)cc1`, in the experiment with HeLa, the 50% inhibitory concentration (IC50) was over 30 µM.

`COc1cc(-c2ccnc3nc(-c4ccc(Cl)c(Cl)c4)nn23)cc(OC)c1OC`: the IC50 in the experiment on HeLa is over 30 µM.

Regarding `COc1cc(-c2nc3nccc(-c4ccccc4C)n3n2)cc(OC)c1OC`, the IC50 in the experiment on HeLa is over 30 µM.

Consider `COc1ccc(-c2nc3nccc(-c4cc(OC)c(OC)c(OC)c4)n3n2)cc1`, for which, in the experiment with HeLa, the IC50 came out at 0.9 µM.

Take `COc1cc(-c2nc3nccc(-c4ccc(C)cc4)n3n2)cc(OC)c1OC`: the IC50 in the experiment with HeLa was over 30 µM.

In the case of `COc1cc(-c2nc3nccc(-c4cc(Cl)c(NC(C)=O)c(Cl)c4)n3n2)cc(OC)c1OC`, the concentration for half-maximal inhibition (IC50) in the experiment with HeLa was over 30 µM.

Take `COc1ccc(-c2ccnc3nc(-c4cc(OC)c(OC)c(OC)c4)nn23)cc1`: the IC50 in the experiment on HeLa was over 30 µM.

As to `COc1cc(-c2nc3nccc(-c4ccc(Cl)c(Cl)c4)n3n2)cc(OC)c1OC`, in the experiment on HeLa, the IC50 was over 30 µM.

Regarding `COc1ccc(-c2ccnc3nc(-c4cc(OC)c(OC)c(OC)c4)nn23)cc1F`, in the experiment with HeLa, the IC50 was over 30 µM.

With `COc1cc(-c2nc3nccc(-c4ccco4)n3n2)cc(OC)c1OC`, the IC50 with HeLa was over 30 µM.
